Measured values of several laboratories.
Target: RAC-gamma serine/threonine-protein kinase (AKT3, Homo sapiens, UniProt Q9Y243)

`c1cncc(-c2cccc(Nc3nccc(NC4CCCCC4)n3)c2)c1` gave a remaining binding of 69% (binding, competition with immobilised ligand; 10 µM).
`Cc1nc(C2CCN(C(=O)c3ccc(OC(F)(F)F)cc3N)CC2)c2ncc(N3CCN(C)CC3)cc2n1` has a remaining binding of 95% (cell-free assay, competition with immobilised ligand; 1 µM).
`CCN1CCN(Cc2ccc(C(=O)Nc3ccc(C)c(Oc4ccc5c(c4)CC(=O)N5)c3)cc2C(F)(F)F)CC1` gave a remaining binding of 89% (binding, competition with immobilised ligand; 1 µM).
`C[C@H]1CCN(c2nccc(-c3cnn4ncccc34)n2)C1` gave a remaining binding of 99% (binding; 1 µM).
`FC(F)(F)Oc1cccc(-c2cnc3ccc(-c4ccncc4)nn23)c1` gave a remaining binding of 99% (cell-free assay, competition with immobilised ligand; 5 µM).
For `N[C@@H]1CCN(c2nccc(-c3cnn4ncccc34)n2)C1`, the remaining binding was 95% (binding; 1 µM).
With `CCc1ccccc1C(=O)Nc1n[nH]c2c(C)c(F)c(C3C(C#N)=C(C)N(C)C(C)=C3C#N)cc12` the remaining binding was 100% (cell-free assay, competition with immobilised ligand; 1 µM).
For `CN(C)c1ncc(F)c(-c2cnn3ncccc23)n1`, the remaining binding was 100% (binding; 1 µM).
With `Nc1ncc2c(n1)-c1c([nH]c3ccc(C#CC4CC4)cc13)CCCC2` the remaining binding was 69% (binding, competition with immobilised ligand; 1 µM).
The remaining binding of `O=C(c1ccc(Nc2ncc(Cl)c(-c3ccc(Cl)s3)n2)cc1)N1CCC(N2CCCC2)CC1` is reported as 100% (binding, competition with immobilised ligand; 1 µM).
For `Cc1noc([C@H]2C[C@@H](c3ccc(C(F)(F)F)cc3)CN(C(=O)N3CCS(=O)(=O)C3)C2)n1`, the remaining binding was 100% (cell-free assay, competition with immobilised ligand; 1 µM).
`COc1cnc(Nc2cccc(S(N)(=O)=O)c2)nc1N1CCN(c2ccccc2)C(=O)C1` gave a remaining binding of 100% (binding, competition with immobilised ligand; 1 µM).
`NS(=O)(=O)c1cc(NC(=O)C2(c3ccccc3Cl)CC2)ccc1Oc1cccc(Cl)c1` gave a remaining binding of 79% (cell-free assay, competition with immobilised ligand; 1 µM).
The remaining binding of `O=C(c1ccc(Nc2nccc(-c3cc4ccccc4s3)n2)cc1)N1CCC(N2CCCC2)CC1` is reported as 100% (binding, competition with immobilised ligand; 1 µM).
`COc1ccnn2ncc(-c3ccnc(N(C)C)n3)c12` gave a remaining binding of 98% (binding; 1 µM).
`O=C(Nc1c[nH]nc1C(=O)NC1CCNCC1)c1cc(F)cc(F)c1` has a remaining binding of 100% (binding, competition with immobilised ligand; 1 µM).
The remaining binding of `F[C@@H]1CCN(c2nccc(-c3cnn4ncccc34)n2)C1` is reported as 93% (binding; 1 µM).
With `CCCOc1ccc([C@H]2[C@H](C(=O)O)[C@@H](c3ccc4c(c3)OCO4)CN2CC(=O)Nc2c(CC)cccc2CC)cc1` the remaining binding was 82% (cell-free assay, competition with immobilised ligand; 1 µM).
`Cc1cnn2ncc(-c3ccnc(N(C)C)n3)c2c1` has a remaining binding of 98% (binding; 1 µM).
The remaining binding of `CCC(=O)N[C@H]1CC[C@@H](C(=O)N(C)c2ccc(-c3nc4ccccc4o3)cc2)C1` is reported as 100% (cell-free assay, competition with immobilised ligand; 1 µM).
`O=C(NCCCN1CCOCC1)c1ccc(Nc2ncc(Cl)c(-c3ccc(Cl)s3)n2)cc1` has a remaining binding of 100% (binding, competition with immobilised ligand; 1 µM).
